In ChEMBL document CHEMBL3763086, “Salicylanilide N-monosubstituted carbamates: Synthesis and in vitro antimicrobial activity” (2016):
Converted amounts (≈) assume the structure as drawn.

Columns and labels:
Type in all cases: functional
[1] = tested on: Staphylococcus epidermidis; assay: Antibacterial activity against Staphylococcus epidermidis H 6966/08 after 24 hrs by microbroth dilution method; settings: H 6966/08, 24 h
Summary of the method: (§1)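 Microbroth dilution modified per M07-A07 in Mueller-Hinton broth, pH 7.4 (±0.2). Inoculum in sterile water adjusted to 0.5 McFarland. MIC taken as growth reduction of at least 90% (IC90) versus control, read visually and at 540 nm after 24 and 48 h incubation in the dark.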

Escherichia coli [2] = assay: Antibacterial activity against Escherichia coli CCM 4517 after 48 hrs by microbroth dilution method; settings: CCM 4517, 48 h; summary of the method: as §1
[3] = tested on: Trichophyton mentagrophytes; assay: Antifungal activity against Trichophyton mentagrophytes 445 after 120 hrs by microbroth dilution method; settings: Trichophyton mentagrophytes, 445, 120 h
Nakaseomyces glabratus [4] = assay: Antifungal activity against Candida glabrata 20/I after 48 hrs by microbroth dilution method
Klebsiella pneumoniae [5] = assay: Antibacterial activity against ESBL-positive Klebsiella pneumoniae J 14368/08 after 48 hrs by microbroth dilution method; settings: J 14368/08, 48 h; summary of the method: as §1
Staphylococcus aureus [6] = assay: Antibacterial activity against Staphylococcus aureus CCM 4516/08 after 48 hrs by microbroth dilution method; settings: CCM 4516/08, 48 h
Summary of the method: (§2)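 Microdilution broth method modified after M07-A07 in Mueller-Hinton broth adjusted to pH 7.4 (±0.2). Inoculum prepared in sterile water to 0.5 McFarland (1.5 × 10^8 CFU/mL). MIC taken as growth reduction versus control (IC95 per table header), read visually and spectrophotometrically at 540 nm after 24 and 48 h incubation in the dark.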

[7] = tested on: Staphylococcus epidermidis; assay: Antibacterial activity against Staphylococcus epidermidis H 6966/08 after 48 hrs by microbroth dilution method; settings: H 6966/08, 48 h; summary of the method: as §1
Lichtheimia corymbifera [8] = assay: Antifungal activity against Absidia corymbifera 272 after 48 hrs by microbroth dilution method; settings: Lichtheimia corymbifera, 272, 48 h
Klebsiella pneumoniae [9] = assay: Antibacterial activity against Klebsiella pneumoniae D 11750/08 after 48 hrs by microbroth dilution method; settings: D 11750/08, 48 h; summary of the method: as §1
Lichtheimia corymbifera [10] = assay: Antifungal activity against Absidia corymbifera 272 after 24 hrs by microbroth dilution method; settings: Lichtheimia corymbifera, 272, 24 h
Enterococcus sp. [11] = assay: Antibacterial activity against Enterococcus sp. J 14365/08 after 48 hrs by microbroth dilution method; settings: J 14365/08, 48 h; summary of the method: as §1
Pichia kudriavzevii [12] = assay: Antifungal activity against Candida krusei E28 after 24 hrs by microbroth dilution method; settings: E28, 24 h
Escherichia coli [13] = assay: Antibacterial activity against Escherichia coli CCM 4517 after 24 hrs by microbroth dilution method; settings: CCM 4517, 24 h; summary of the method: as §1
[14] = tested on: Trichophyton mentagrophytes; assay: Antifungal activity against Trichophyton mentagrophytes 445 after 72 hrs by microbroth dilution method; settings: Trichophyton mentagrophytes, 445, 72 h
Klebsiella pneumoniae [15] = assay: Antibacterial activity against ESBL-positive Klebsiella pneumoniae J 14368/08 after 24 hrs by microbroth dilution method; settings: J 14368/08, 24 h; summary of the method: as §1
Trichosporon asahii [16] = assay: Antifungal activity against Trichosporon asahii 1188 after 24 hrs by microbroth dilution method; settings: Trichosporon asahii, 1188, 24 h
Staphylococcus aureus [17] = assay: Antibacterial activity against methicillin-resistant Staphylococcus aureus H 5996/08 after 24 hrs by microbroth dilution method; settings: H 5996/08, 24 h; summary of the method: as §2
Klebsiella pneumoniae [18] = assay: Antibacterial activity against Klebsiella pneumoniae D 11750/08 after 24 hrs by microbroth dilution method; settings: D 11750/08, 24 h; summary of the method: as §1
Staphylococcus aureus [19] = assay: Antibacterial activity against methicillin-resistant Staphylococcus aureus H 5996/08 after 48 hrs by microbroth dilution method; settings: H 5996/08, 48 h; summary of the method: as §2
Nakaseomyces glabratus [20] = assay: Antifungal activity against Candida glabrata 20/I after 24 hrs by microbroth dilution method
Pichia kudriavzevii [21] = assay: Antifungal activity against Candida krusei E28 after 48 hrs by microbroth dilution method; settings: E28, 48 h
Staphylococcus aureus [22] = assay: Antibacterial activity against Staphylococcus aureus CCM 4516/08 after 24 hrs by microbroth dilution method; settings: CCM 4516/08, 24 h; summary of the method: as §1
Candida tropicalis [23] = assay: Antifungal activity against Candida tropicalis 156 after 48 hrs by microbroth dilution method; settings: Candida tropicalis, 156, 48 h
Trichosporon asahii [24] = assay: Antifungal activity against Trichosporon asahii 1188 after 48 hrs by microbroth dilution method; settings: Trichosporon asahii, 1188, 48 h
Enterococcus sp. [25] = assay: Antibacterial activity against Enterococcus sp. J 14365/08 after 24 hrs by microbroth dilution method; settings: J 14365/08, 24 h; summary of the method: as §1
Candida albicans [26] = assay: Antifungal activity against Candida albicans ATCC 44859 after 48 hrs by microbroth dilution method; settings: ATCC 44859, 48 h
Candida albicans [27] = assay: Antifungal activity against Candida albicans ATCC 44859 after 24 hrs by microbroth dilution method; settings: ATCC 44859, 24 h
Candida tropicalis [28] = assay: Antifungal activity against Candida tropicalis 156 after 24 hrs by microbroth dilution method; settings: Candida tropicalis, 156, 24 h

## O=C(NCc1ccccc1)Oc1ccc(Cl)cc1C(=O)Nc1ccc(Br)cc1
[1]
  MIC: ≤ 0.49 µM
Escherichia coli [2]
  MIC: > 500 µM
[3]
  MIC: 3.9 µM (≈ 1.79 µg/mL)
Nakaseomyces glabratus [4]
  MIC: 31.2 µM (≈ 14.4 µg/mL)
Klebsiella pneumoniae [5]
  MIC: > 500 µM
Staphylococcus aureus [6]
  MIC: 0.98 µM (≈ 0.451 µg/mL)
[7]
  MIC: 0.98 µM (≈ 0.451 µg/mL)
Lichtheimia corymbifera [8]
  MIC: 7.81 µM (≈ 3.59 µg/mL)
Klebsiella pneumoniae [9]
  MIC: > 500 µM
Lichtheimia corymbifera [10]
  MIC: 7.81 µM (≈ 3.59 µg/mL)
Enterococcus sp. [11]
  MIC: > 500 µM
Pichia kudriavzevii [12]
  MIC: 62.5 µM (≈ 28.7 µg/mL)
Escherichia coli [13]
  MIC: > 500 µM
[14]
  MIC: 3.9 µM (≈ 1.79 µg/mL)
Klebsiella pneumoniae [15]
  MIC: > 500 µM
Trichosporon asahii [16]
  MIC: 15.6 µM (≈ 7.18 µg/mL)
Staphylococcus aureus [17]
  MIC: ≤ 0.49 µM
Klebsiella pneumoniae [18]
  MIC: > 500 µM
Staphylococcus aureus [19]
  MIC: 1.95 µM (≈ 0.896 µg/mL)
Nakaseomyces glabratus [20]
  MIC: 31.2 µM (≈ 14.4 µg/mL)
Pichia kudriavzevii [21]
  MIC: 62.5 µM (≈ 28.7 µg/mL)
Staphylococcus aureus [22]
  MIC: ≤ 0.49 µM
Candida tropicalis [23]
  MIC: 125 µM (≈ 57.5 µg/mL)
Trichosporon asahii [24]
  MIC: 15.6 µM (≈ 7.18 µg/mL)
Enterococcus sp. [25]
  MIC: > 500 µM
Candida albicans [26]
  MIC: 62.5 µM (≈ 28.7 µg/mL)
Candida albicans [27]
  MIC: 62.5 µM (≈ 28.7 µg/mL)
Candida tropicalis [28]
  MIC: 125 µM (≈ 57.5 µg/mL)
